According to ChEMBL document CHEMBL4665798, “Novel Human Urate Transporter 1 Inhibitors as Hypouricemic Drug Candidates with Favorable Druggability” (J Med Chem, 2020):

Columns and labels:
[1] = target: T1, Solute carrier family 22 member 12 (Homo sapiens, UniProt Q96S37); assay: Inhibition of human URAT1 expressed in HEK293T cells assessed as reduction in [14C]uric acid uptake preincubated for 15 mins followed by [14C]uric acid addition by liquid scintillation counting method; format: cell-based
T1 sequence (Q96S37 whole entry): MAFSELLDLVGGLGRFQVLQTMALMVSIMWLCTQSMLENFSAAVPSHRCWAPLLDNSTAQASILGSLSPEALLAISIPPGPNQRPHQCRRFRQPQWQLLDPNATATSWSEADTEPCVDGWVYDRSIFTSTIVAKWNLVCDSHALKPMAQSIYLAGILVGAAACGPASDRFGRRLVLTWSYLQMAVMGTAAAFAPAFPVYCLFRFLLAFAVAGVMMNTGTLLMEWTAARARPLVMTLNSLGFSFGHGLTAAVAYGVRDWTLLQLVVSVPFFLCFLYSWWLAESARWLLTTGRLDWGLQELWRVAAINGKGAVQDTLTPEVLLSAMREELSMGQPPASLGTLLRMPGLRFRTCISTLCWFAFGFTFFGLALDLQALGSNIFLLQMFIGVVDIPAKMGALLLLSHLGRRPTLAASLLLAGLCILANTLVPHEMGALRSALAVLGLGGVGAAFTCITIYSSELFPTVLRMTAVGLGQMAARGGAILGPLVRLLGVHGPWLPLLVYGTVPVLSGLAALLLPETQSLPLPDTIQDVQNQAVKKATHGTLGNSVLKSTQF

[2] = Half-life in Sprague-Dawley rat at 1 mg/kg, iv by LC-MS analysis; format: ADME, organism-based; conditions: in vivo
Cytochrome P450 2D6 = Cytochrome P450 2D6 (Homo sapiens, UniProt P10635); assay: Inhibition of CYP2D6 in human liver microsome using probe substrate measured after 20 mins in presence of NADPH by LC-MS/MS analysis
Cytochrome P450 2D6, sequence (P10635 whole entry): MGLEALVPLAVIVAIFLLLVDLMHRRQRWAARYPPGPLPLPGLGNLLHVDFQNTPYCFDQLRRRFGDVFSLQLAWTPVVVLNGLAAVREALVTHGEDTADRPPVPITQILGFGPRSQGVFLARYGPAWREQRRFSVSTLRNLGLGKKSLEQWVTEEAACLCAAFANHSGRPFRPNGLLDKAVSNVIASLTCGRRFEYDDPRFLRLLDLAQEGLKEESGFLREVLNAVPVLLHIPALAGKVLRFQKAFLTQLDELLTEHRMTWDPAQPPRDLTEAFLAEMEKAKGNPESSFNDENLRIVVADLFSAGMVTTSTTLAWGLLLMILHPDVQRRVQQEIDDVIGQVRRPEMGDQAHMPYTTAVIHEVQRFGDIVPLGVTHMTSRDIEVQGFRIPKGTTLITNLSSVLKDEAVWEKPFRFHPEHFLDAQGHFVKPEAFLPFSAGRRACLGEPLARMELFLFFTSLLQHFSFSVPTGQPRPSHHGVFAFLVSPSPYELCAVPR

Cytochrome P450 2C9 = Cytochrome P450 2C9 (Homo sapiens, UniProt P11712); assay: Inhibition of CYP2C9 in human liver microsome using probe substrate measured after 20 mins in presence of NADPH by LC-MS/MS analysis
Cytochrome P450 2C9, sequence (P11712 whole entry): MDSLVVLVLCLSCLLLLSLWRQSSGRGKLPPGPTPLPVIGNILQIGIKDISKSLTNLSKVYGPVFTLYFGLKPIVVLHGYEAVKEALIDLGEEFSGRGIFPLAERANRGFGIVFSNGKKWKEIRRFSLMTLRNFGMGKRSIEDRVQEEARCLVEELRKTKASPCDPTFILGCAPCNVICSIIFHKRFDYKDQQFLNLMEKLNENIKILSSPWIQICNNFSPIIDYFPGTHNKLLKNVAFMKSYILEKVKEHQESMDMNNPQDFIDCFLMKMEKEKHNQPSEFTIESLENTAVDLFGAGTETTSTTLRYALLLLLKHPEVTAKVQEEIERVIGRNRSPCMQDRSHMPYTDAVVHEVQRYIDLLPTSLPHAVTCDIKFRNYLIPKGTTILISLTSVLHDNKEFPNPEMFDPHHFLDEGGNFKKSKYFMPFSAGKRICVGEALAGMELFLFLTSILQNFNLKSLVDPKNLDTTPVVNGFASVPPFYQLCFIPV

[3] = AUC (0 to t) in Sprague-Dawley rat at 1 mg/kg, iv by LC-MS analysis; format: ADME, organism-based; design: dose 1 mg/kg; conditions: in vivo
Mus musculus = assay: Hypouricemic activity in Kunming mouse model of xanthine/potassium oxonate-induced acute hyperuricemia assessed as decrease in serum uric acid level at 2 mg/kg administered 3 hrs prior to xanthine/potassium oxonate and measured after 6 hrs relative to control; format: functional; design: scale not given: the % may be the effect or the level left; conditions: time 9 hrs
Procedure, shortened: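 Male Kunming mice, hyperuricemia induced by intragastric xanthine plus subcutaneous potassium oxonate (0.2 mL each). […] Groups: normal vehicle, untreated model, active control, test. Serum uric acid measured. Decrease ratio = (model SUA − compound SUA)/(model SUA − vehicle SUA).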

[4] = MRT (0 to infinity) in Sprague-Dawley rat at 1 mg/kg, iv by LC-MS analysis; format: ADME, organism-based; conditions: in vivo
[5] = Acute toxicity in female Kunming mouse assessed as change in body weight at 500 mg/kg, ig measured for 1 week; format: organism-based; conditions: in vivo, po, 168 h, time 1 weeks
[6] = Sub-acute toxicity in female Kunming mouse assessed as increase in body weight at 50 mg/kg, po administered once every second day for 14 days; format: organism-based; conditions: in vivo, 336 h, time 14 day
[7] = Clearance in Sprague-Dawley rat at 1 mg/kg, iv by LC-MS analysis; format: ADME, organism-based; conditions: in vivo
[8] = Sub-acute toxicity in Kunming mouse assessed as ballooning degeneration of liver at 50 mg/kg, po administered as single dose every other day for 14 days by H and E staining based assay; format: organism-based; conditions: in vivo, 336 h, time 14 day
Cytochrome P450 3A4 = Cytochrome P450 3A4 (Homo sapiens, UniProt P08684); assay: Inhibition of CYP3A4 in human liver microsome using midazolam as substrate measured after 20 mins in presence of NADPH by LC-MS/MS analysis
Cytochrome P450 3A4, sequence (P08684 whole entry): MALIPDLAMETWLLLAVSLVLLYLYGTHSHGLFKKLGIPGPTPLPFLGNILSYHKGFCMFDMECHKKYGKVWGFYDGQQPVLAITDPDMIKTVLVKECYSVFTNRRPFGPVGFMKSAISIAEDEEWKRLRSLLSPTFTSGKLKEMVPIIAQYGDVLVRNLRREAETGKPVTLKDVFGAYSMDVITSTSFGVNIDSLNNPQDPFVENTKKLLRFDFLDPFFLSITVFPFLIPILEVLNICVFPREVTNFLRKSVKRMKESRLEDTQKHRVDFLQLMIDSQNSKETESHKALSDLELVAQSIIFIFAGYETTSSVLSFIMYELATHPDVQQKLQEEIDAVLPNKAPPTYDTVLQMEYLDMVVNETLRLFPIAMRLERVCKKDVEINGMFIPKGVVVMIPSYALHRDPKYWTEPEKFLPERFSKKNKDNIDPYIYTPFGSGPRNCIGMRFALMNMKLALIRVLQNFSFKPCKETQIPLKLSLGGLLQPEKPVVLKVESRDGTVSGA

[9] = Sub-acute toxicity in Kunming mouse assessed as hydropic degeneration of hepatocytes at 50 mg/kg, po administered as single dose every other day for 14 days by H and E staining based assay; format: organism-based; conditions: in vivo, 336 h, time 14 day
[10] = Sub-acute toxicity in Kunming mouse assessed as congestion in hepatic central vein at 50 mg/kg, po administered as single dose every other day for 14 days by H and E staining based assay; format: organism-based; conditions: in vivo, 336 h, time 14 day
[11] = Acute toxicity in Kunming mouse assessed as induction of abnormal behaviors by measuring clonic convulsion at 500 mg/kg, ig; format: organism-based; conditions: in vivo, po
[12] = Acute toxicity in Kunming mouse assessed as induction of abnormal behaviors by measuring anorexia at 500 mg/kg, ig; format: organism-based; conditions: in vivo, po
Cytochrome P450 2C19 = Cytochrome P450 2C19 (Homo sapiens, UniProt P33261); assay: Inhibition of CYP2C19 in human liver microsome using probe substrate measured after 20 mins in presence of NADPH by LC-MS/MS analysis
Cytochrome P450 2C19, sequence (P33261 whole entry): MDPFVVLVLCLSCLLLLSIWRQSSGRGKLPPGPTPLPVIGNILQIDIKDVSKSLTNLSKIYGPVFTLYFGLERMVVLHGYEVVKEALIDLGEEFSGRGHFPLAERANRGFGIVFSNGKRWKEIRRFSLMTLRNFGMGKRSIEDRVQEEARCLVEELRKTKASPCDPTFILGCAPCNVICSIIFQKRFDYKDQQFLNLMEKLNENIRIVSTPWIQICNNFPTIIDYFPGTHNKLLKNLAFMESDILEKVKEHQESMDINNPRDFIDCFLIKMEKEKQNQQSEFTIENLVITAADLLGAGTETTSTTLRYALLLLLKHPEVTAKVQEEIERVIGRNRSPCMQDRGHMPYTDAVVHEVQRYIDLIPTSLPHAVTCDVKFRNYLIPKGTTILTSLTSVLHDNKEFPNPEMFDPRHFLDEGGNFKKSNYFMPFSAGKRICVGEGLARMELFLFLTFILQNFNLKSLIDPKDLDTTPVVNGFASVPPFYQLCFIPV

[13] = Sub-acute toxicity in Kunming mouse assessed as anorexia at 50 mg/kg, po administered once every second day for 14 days; format: organism-based; conditions: in vivo, 336 h, time 14 day
[14] = Sub-acute toxicity in Kunming mouse assessed as lethargy at 50 mg/kg, po administered once every second day for 14 days; format: organism-based; conditions: in vivo, 336 h, time 14 day
[15] = Sub-acute toxicity in Kunming mouse assessed as death at 50 mg/kg, po administered once every second day for 14 days; format: organism-based; conditions: in vivo, 336 h, time 14 day
[16] = Sub-acute toxicity in Kunming mouse assessed as hepatocellular condensation of liver at 50 mg/kg, po administered as single dose every other day for 14 days by H and E staining based assay; format: organism-based; conditions: in vivo, 336 h, time 14 day
Cytochrome P450 1A2 = target: T2, Cytochrome P450 1A2 (Homo sapiens, UniProt P05177); assay: Inhibition of CYP1A2 in human liver microsome using probe substrate measured after 20 mins in presence of NADPH by LC-MS/MS analysis
T2 sequence (P05177 whole entry): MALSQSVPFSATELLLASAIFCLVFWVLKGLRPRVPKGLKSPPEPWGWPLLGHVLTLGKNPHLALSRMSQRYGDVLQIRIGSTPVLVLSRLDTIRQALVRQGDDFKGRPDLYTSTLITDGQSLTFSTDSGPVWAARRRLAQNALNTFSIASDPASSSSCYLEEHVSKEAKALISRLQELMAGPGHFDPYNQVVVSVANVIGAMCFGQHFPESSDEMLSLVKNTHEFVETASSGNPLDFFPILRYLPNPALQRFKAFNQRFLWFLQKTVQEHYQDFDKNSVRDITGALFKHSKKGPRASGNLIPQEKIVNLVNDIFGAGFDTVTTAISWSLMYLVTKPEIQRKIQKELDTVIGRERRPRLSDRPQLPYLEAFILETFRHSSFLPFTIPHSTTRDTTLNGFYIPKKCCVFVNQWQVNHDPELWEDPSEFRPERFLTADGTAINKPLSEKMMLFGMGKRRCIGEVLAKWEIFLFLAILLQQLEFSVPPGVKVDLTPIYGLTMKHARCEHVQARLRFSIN

[17] = Acute toxicity in male Kunming mouse assessed as change in body weight at 500 mg/kg, ig measured for 1 week; format: organism-based; conditions: in vivo, po, 168 h, time 1 weeks
[18] = Sub-acute toxicity in Kunming mouse assessed as clonic convulsion at 50 mg/kg, po administered once every second day for 14 days; format: organism-based; conditions: in vivo, 336 h, time 14 day
[19] = Acute toxicity in Kunming mouse assessed as induction of abnormal behaviors by measuring lethargy at 500 mg/kg, ig; format: organism-based; conditions: in vivo, po

SMILES | IC50 [1] | half-life [2] | IC50 (Cytochrome P450 2D6) | IC50 (Cytochrome P450 2C9) | AUC(0-t) [3] | Activity (Mus musculus) | MRT inf [4] | Activity [5] | Activity [6] | clearance [7] | Activity [8] | IC50 (Cytochrome P450 3A4) | Activity [9] | Activity [10] | Activity [11] | Activity [12] | IC50 (Cytochrome P450 2C19) | Activity [13] | Activity [14] | Activity [15] | also measured
O=C(CSc1nnc(Br)n1-c1ccc(C2CC2)c2ccccc12)NS(=O)(=O)c1ccc(Br)cc1 | 4.17 µM | 5 h | > 50 µM | 0.636 µM | 3030 ng·h/mL | 97.84% | 4.3 h | Non-Toxic | Non-Toxic | 5.46 mL/min/kg | Non-Toxic | > 50 µM | Non-Toxic | Non-Toxic | Non-Toxic | Non-Toxic | 20.6 µM | Non-Toxic | Non-Toxic | Non-Toxic | Activity [16]: Non-Toxic; IC50 (Cytochrome P450 1A2): > 50 µM; Activity [17]: Non-Toxic; Activity [18]: Non-Toxic; Activity [19]: Non-Toxic
CC(Sc1nc2ncccc2n1-c1ccc(C2CC2)c2ccccc12)C(=O)O (racemic) | 1.57 µM | 3.1 h | > 50 µM | 20 µM | 3480 ng·h/mL | 92.89% | 2.7 h | Non-Toxic | Non-Toxic | 4.4 mL/min/kg | Non-Toxic | > 50 µM | Non-Toxic | Non-Toxic | Non-Toxic | Non-Toxic | 48.7 µM | Non-Toxic | Non-Toxic | Non-Toxic | Activity [16]: Non-Toxic; IC50 (Cytochrome P450 1A2): > 50 µM; Activity [17]: Non-Toxic; Activity [18]: Non-Toxic; Activity [19]: Non-Toxic
